Active and inactive are the calls of the source.
Experiments:
[1] = system: Mus musculus; assay: In vivo binding affinity to myelin sheath in Plp-Akt-DD transgenic mouse corpus callosum at 25 mg/kg, iv after 30 mins by fluorescent microscopic analysis; type: functional, organism-based; set-up: dose 25 mg/kg; settings: tested as the 11C-labelled form
Outline: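 Anesthetized Plp-Akt-DD mice and control littermates received MeDAS, 25 mg/kg (about 0.5 mg), by tail vein. After 30 min they were perfused with saline and then 4% PFA. Brains were postfixed overnight, cryoprotected in 30% sucrose and cut into 10 μm cryosections. Sections were imaged directly by fluorescence microscopy, with Black-Gold staining done for comparison.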

[2] = organism: Mus musculus; assay: Binding affinity to myelin sheath in Plp-Akt-DD transgenic mouse corpus callosum by fluorescence assay; type: tissue-based
Outline: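 Perfusion-fixed (4% PFA) brains from Plp-Akt-DD mice and wild-type SWR/J littermates (5 months old) were cut into 10 μm coronal cryosections and stained in vitro with 10 μM MeDAS. Fluorescence was imaged in the corpus callosum from the midline to below the apex of the cingulum, 8 images per mouse, 20× objective. Images were thresholded against Black-Gold reactivity and intensity was expressed relative to WT set at 100. n = 4, unpaired Student's t-test.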

[3] = organism: Mus musculus; assay: Binding affinity to myelin sheath in Plp-Akt-DD transgenic mouse corpus callosum at 10 uM after 20 mins; type: tissue-based; settings: tested as the 11C-labelled form
[4] = system: Intestine; assay: Biodistribution in Swiss-Webster mouse intestine at 3.7 MBq, iv after 30 mins; type: ADME, organism-based; settings: in vivo, 0.5 h
Outline: (§1)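 About 3.7 MBq (100 μCi) of [11C]MeDAS was given by tail vein to Swiss-Webster mice, which were euthanized by cardiac excision at 5, 30 and 60 min. Heart, liver, spleen, lung, kidney, stomach and intestine were removed and counted in an automatic gamma well-counter. Results are %ID/organ, n = 3, mean ± SD.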

[5] = Drug uptake in Swiss-Webster mouse corpus callosum at 111 MBq, iv after 20 mins by magnetic resonance imaging analysis in presence of BDB; type: ADME, organism-based; settings: in vivo
[6] = Octanol-water partition coefficient, log P of the compound at pH 7.4; type: physicochemical
Outline: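 [11C]MeDAS (about 500,000 cpm, >98% radiochemical purity) was partitioned between n-octanol and phosphate buffer (pH 7.40) by vortexing 3 min at room temperature, then centrifuged at 3500 rpm for 5 min. The octanol layer was re-partitioned until values were consistent. logP = log of cpm/g octanol over cpm/g buffer, in triplicate.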

[7] = Drug uptake in Plp-Akt-DD transgenic mouse corpus callosum 7.4 MBq, iv after 90 mins by microPET imaging analysis; settings: in vivo, 1.5 h
[8] = system: Intestine; assay: Biodistribution in Swiss-Webster mouse intestine at 3.7 MBq, iv after 5 mins; type: ADME, organism-based; settings: in vivo; outline: as §1
[9] = Drug uptake in Swiss-Webster mouse corpus callosum at 111 MBq, iv; settings: in vivo
[10] = system: Kidney; assay: Biodistribution in Swiss-Webster mouse kidney at 3.7 MBq, iv after 60 mins; type: ADME, organism-based; settings: in vivo, 1 h; outline: as §1
[11] = system: Brain; assay: Drug uptake in Plp-Akt-DD transgenic mouse brain at 7.4 MBq, iv after 90 mins by microPET imaging analysis; settings: in vivo, 1.5 h
[12] = system: Liver; assay: Biodistribution in Swiss-Webster mouse liver at 3.7 MBq, iv after 5 mins; type: ADME, organism-based; settings: in vivo; outline: as §1
[13] = system: Stomach; assay: Biodistribution in Swiss-Webster mouse stomach at 3.7 MBq, iv after 60 mins; type: ADME, organism-based; settings: in vivo, 1 h; outline: as §1
[14] = system: Spleen; assay: Biodistribution in Swiss-Webster mouse spleen at 3.7 MBq, iv after 5 mins; type: ADME, organism-based; settings: in vivo; outline: as §1
[15] = system: Brain; assay: Biodistribution in Swiss-Webster mouse brain at 3.7 MBq, iv after 30 mins; type: ADME, organism-based; settings: in vivo, 0.5 h
Outline: (§2)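 [11C]MeDAS, up to 3.7 MBq (100 μCi), was injected into the tail vein of Swiss-Webster mice (20-25 g). Brains were removed at 5, 30 and 60 min, weighed and gamma-counted. Decay-corrected uptake is given as %ID/organ, n = 3, mean ± SD.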

[16] = system: Brain; assay: Drug uptake in Swiss-Webster mouse brain at 111 MBq, iv after 20 mins by autoradiography; type: ADME, organism-based; settings: in vivo
[17] = system: Heart; assay: Biodistribution in Swiss-Webster mouse heart at 3.7 MBq, iv after 5 mins; type: ADME, organism-based; settings: in vivo; outline: as §1
[18] = system: Heart; assay: Biodistribution in Swiss-Webster mouse heart at 3.7 MBq, iv after 60 mins; type: ADME, organism-based; settings: in vivo, 1 h; outline: as §1
[19] = system: Brain; assay: Biodistribution in Swiss-Webster mouse brain at 3.7 MBq, iv after 5 mins; type: ADME, organism-based; settings: in vivo; outline: as §2
[20] = system: Kidney; assay: Biodistribution in Swiss-Webster mouse kidney at 3.7 MBq, iv after 5 mins; type: ADME, organism-based; settings: in vivo; outline: as §1
[21] = system: Kidney; assay: Biodistribution in Swiss-Webster mouse kidney at 3.7 MBq, iv after 30 mins; type: ADME, organism-based; settings: in vivo, 0.5 h; outline: as §1
[22] = system: Spleen; assay: Biodistribution in Swiss-Webster mouse spleen at 3.7 MBq, iv after 60 mins; type: ADME, organism-based; settings: in vivo, 1 h; outline: as §1
[23] = system: Spleen; assay: Biodistribution in Swiss-Webster mouse spleen at 3.7 MBq, iv after 30 mins; type: ADME, organism-based; settings: in vivo, 0.5 h; outline: as §1
[24] = system: Lung; assay: Biodistribution in Swiss-Webster mouse lung at 3.7 MBq, iv after 5 mins; type: ADME, organism-based; settings: in vivo; outline: as §1
[25] = system: Lung; assay: Biodistribution in Swiss-Webster mouse lung at 3.7 MBq, iv after 60 mins; type: ADME, organism-based; settings: in vivo, 1 h; outline: as §1
[26] = system: Liver; assay: Biodistribution in Swiss-Webster mouse liver at 3.7 MBq, iv after 60 mins; type: ADME, organism-based; settings: in vivo, 1 h; outline: as §1
[27] = system: Brain; assay: Biodistribution in Swiss-Webster mouse brain at 3.7 MBq, iv after 60 mins; type: ADME, organism-based; settings: in vivo, 1 h; outline: as §2
[28] = Drug uptake in Swiss-Webster mouse corpus callosum at 111 MBq, iv after 20 mins by magnetic resonance imaging analysis; type: ADME, organism-based; settings: in vivo
[29] = system: Lung; assay: Biodistribution in Swiss-Webster mouse lung at 3.7 MBq, iv after 30 mins; type: ADME, organism-based; settings: in vivo, 0.5 h; outline: as §1
[30] = system: Stomach; assay: Biodistribution in Swiss-Webster mouse stomach at 3.7 MBq, iv after 30 mins; type: ADME, organism-based; settings: in vivo, 0.5 h; outline: as §1
[31] = system: Liver; assay: Biodistribution in Swiss-Webster mouse liver at 3.7 MBq, iv after 30 mins; type: ADME, organism-based; settings: in vivo, 0.5 h; outline: as §1
[32] = system: Stomach; assay: Biodistribution in Swiss-Webster mouse stomach at 3.7 MBq, iv after 5 mins; type: ADME, organism-based; settings: in vivo; outline: as §1
[33] = system: Intestine; assay: Biodistribution in Swiss-Webster mouse intestine at 3.7 MBq, iv after 60 mins; type: ADME, organism-based; settings: in vivo, 1 h; outline: as §1
[34] = system: Heart; assay: Biodistribution in Swiss-Webster mouse heart at 3.7 MBq, iv after 30 mins; type: ADME, organism-based; settings: in vivo, 0.5 h; outline: as §1

For CNc1ccc(/C=C/c2ccc(N)cc2)cc1, the Drug uptake [1] was “Active”, the Drug uptake [2] was “Active” and the Drug uptake [3] was “Active”.

With [11CH3]Nc1ccc(/C=C/c2ccc(N)cc2)cc1 the Drug uptake [4] was 0.65 %ID, the Drug uptake [5] was “Not Active” and the logD [6] was 2.25. For the same compound, the Drug uptake [7] was “Active”, the Drug uptake [8] was 0.42 %ID and the Drug uptake [9] was “Active”. For the same compound, the Drug uptake [10] was 1.78 %ID, the Drug uptake [11] was “Active” and the Drug uptake [12] was 15.86 %ID. For the same compound, the Drug uptake [13] was 1.21 %ID, the Drug uptake [14] was 0.28 %ID and the Drug uptake [15] was 1.05 %ID. The Drug uptake [16] was “Active”, the Drug uptake [17] was 0.4 %ID and the Drug uptake [18] was 0.75 %ID. It also gave a Drug uptake [19] of 2.56 %ID, a Drug uptake [20] of 2.69 %ID and a Drug uptake [21] of 2 %ID. The Drug uptake [22] was 0.9 %ID, the Drug uptake [23] was 0.39 %ID and the Drug uptake [24] was 0.85 %ID. For the same compound, the Drug uptake [25] was 1.2 %ID, the Drug uptake [26] was 7.75 %ID and the Drug uptake [27] was 1.37 %ID. The Drug uptake [28] was “Active”, the Drug uptake [29] was 0.76 %ID and the Drug uptake [30] was 0.67 %ID. The Drug uptake [31] was 10.83 %ID, the Drug uptake [32] was 1 %ID and the Drug uptake [33] was 1.74 %ID. The Drug uptake [34] was 0.33 %ID.

Reference: ChEMBL document CHEMBL1629437, “A novel PET marker for in vivo quantification of myelination” (Bioorg Med Chem, 2010)
